The experiment relates to γ-secretase. It counts as in vivo, J20 hAPP transgenic mice. The gist of the method:
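Mice of either sex, probe guide in left hippocampus (bregma −3.1 mm, 2.5 mm lateral, 1.2 mm below dura, 12° angle), freely moving in Raturn cages on 12 h light/dark. γ-Secretase inhibitor 3 mg/kg i.p. given during ongoing microdialysis; hourly dialysates in refrigerated collector. Aβ38/40/42 by multiplex electrochemiluminescence (C-terminal-specific capture, SULFO-TAG 6E10 detection), in duplicate; half-lives calculated.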

Molecules are shown by their SMILES.

Consider `C[C@H](NC(=O)Cc1cc(F)cc(F)c1)C(=O)N[C@H]1N=C(c2ccccc2)c2ccccc2N(C)C1=O` [Compound E], for which the “t1/2 of decline of total ISF Aβ after Compound E” value (3 mo tg (plaque-free) J20 mice, Compound E 3 mg/kg i.p. at time 0 h, ISF sampled hourly at 1 μl/min, Aβ ELISA) is recorded as ~ 2 h. In addition, the “ISF Aβ38, Aβ40 and Aβ42 after Compound E in young mice” value (young plaque-free (3 mo) tg mouse, first 5 h after Compound E 3 mg/kg i.p.) is “all 3 peptides fell together”.

The values are drawn from article PMC3227224 (The Journal of neuroscience : the official journal of the …, 2011).
